Assay results from ChEMBL document CHEMBL3352348, “Detailed analysis of (-)-palmyrolide a and some synthetic derivatives as voltage-gated sodium channel antagonists” (J Nat Prod, 2014).

species on record: Mus musculus; test: (§1) Antagonist activity against Voltage-gated sodium channel in Swiss-Webster mouse primary cerebrocortical neurons assessed as inhibition of veratridine-induced sodium influx by SBFI-AM dye based fluorescence assay
Procedure, shortened: (§2)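 Primary cortical neurons from E17 Swiss-Webster mouse embryos, plated at 1.5 × 10^5 cells/well and used at 7–9 days in vitro. Cells were loaded with 10 μM SBFI-AM plus 0.02% Pluronic F-127 for 1 h at 37 °C in Locke's buffer (pH 7.4), then equilibrated 15 min. Baseline was read for 60 s, then compound and/or veratridine was added. Ex 340/380 nm, em 505 nm, background-corrected 340/380 ratio. IC50 from a three-parameter logistic fit, 4–7 experiments.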

SMILES | inhibition
C[C@@H]1CCCC(=O)N(C)/C=C/CC[C@@H](C)C(=O)O[C@@H](C(C)(C)C)C1 | Dose-dependent effect
C[C@H]1CCCC(=O)N(C)/C=C/CC[C@H](C)C(=O)O[C@H](C(C)(C)C)C1 | Dose-dependent effect

tested on: not listed separately; test: as §1; procedure, shortened: as §2

SMILES | IC50
C[C@H](CCCC(N)=O)C[C@@H](OC(=O)[C@H](C)CC/C=C/I)C(C)(C)C | > 10 µM
C[C@@H]1CCCC(=O)N(C)/C=C/CC[C@@H](C)C(=O)O[C@@H](C(C)(C)C)C1 | 2.1 µM
CNC(=O)CCC[C@@H](C)C[C@@H](OC(=O)[C@H](C)CCCC(=O)O)C(C)(C)C | > 10 µM
C[C@@H]1CCCC(=O)N(C)/C=C/CC[C@H](C)C(=O)O[C@@H](C(C)(C)C)C1 | > 10 µM
C[C@@H]1CCCC(=O)N(C)/C=C/CC[C@@H](C)C(=O)O[C@H](C(C)(C)C)C1 | 19.1 µM
C[C@H]1CCCC(=O)N(C)/C=C/CC[C@@H](C)C(=O)O[C@H](C(C)(C)C)C1 | > 10 µM
C[C@@H]1CCCC(=O)N(C)CCCC[C@@H](C)C(=O)O[C@@H](C(C)(C)C)C1 | 3 µM
C[C@@H]1CCCC(=O)N(C)/C=C/CC[C@H](C)C(=O)O[C@H](C(C)(C)C)C1 | 21 µM
CNC(=O)CCC[C@@H](C)C[C@@H](OC(=O)[C@@H](C)CCCCO)C(C)(C)C | > 10 µM
CNC(=O)CCC[C@@H](C)C[C@@H](OC(=O)[C@H](C)CCCCO)C(C)(C)C | > 10 µM
C[C@H]1CCCC(=O)N(C)/C=C/CC[C@H](C)C(=O)O[C@H](C(C)(C)C)C1 | 4 µM
C[C@@H]1CCCC(=O)N(C)CCCC[C@H](C)C(=O)O[C@@H](C(C)(C)C)C1 | 4.5 µM
